The source made the active and inactive calls. No cut-off for these calls is given here.
Key:
Format in all cases: functional
Candida albicans = experiment: Antifungal activity against Candida albicans SC5314 by CLSI M27-A3 broth microdilution method
How it was run: (§1)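 MICs were determined by broth microdilution following CLSI standard M27-A3, with fluconazole as the positive control.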

Cryptococcus neoformans = experiment: Antifungal activity against Cryptococcus neoformans H99 by CLSI M27-A3 broth microdilution method; conditions: var grubii H99; how it was run: as §1
Escherichia coli = experiment: Antibacterial activity against Escherichia coli DH10B by EUCAST method; conditions: K-12 substr. DH10B
How it was run: (§2)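 Minimal inhibitory concentrations were determined by the EUCAST method, with streptomycin sulfate as the positive control.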

LLC-PK1 = experiment: Renoprotective activity in pig LLC-PK1 cells assessed as inhibition of cisplatin-induced damage by measuring cell viability up to 100 uM preincubated for 24 hrs followed by addition of Ez-Cytox reagent and measured after 2 hrs relative to control
How it was run: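 LLC-PK1 pig kidney epithelial cells were cultured in DMEM with 10% FBS, 1% penicillin/streptomycin and 4 mM L-glutamine at 37 °C, 5% CO2. Cells were seeded at 1 × 10^4 per well and allowed to adhere for 2 h. Test sample and/or 25 μM cisplatin were added and incubated for 24 h. Medium was replaced with serum-free medium plus Ez-Cytox for 2 h at 37 °C, then absorbance was read at 450 nm. N-acetyl cysteine was the positive control.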

Staphylococcus aureus = experiment: Antibacterial activity against Staphylococcus aureus NCTC 8325-4 by EUCAST method; how it was run: as §2

Structure (SMILES) | MIC (Candida albicans) [µg/mL] | MIC (Cryptococcus neoformans) [µg/mL] | MIC (Escherichia coli) [µg/mL] | MIC (Staphylococcus aureus) [µg/mL] | Activity (LLC-PK1; Sus scrofa) | Activity (LLC-PK1) [%]
C[C@@H]1O[C@@H](Oc2ccc3c(=O)c(-c4ccc(O)cc4)coc3c2)[C@H](O)[C@H](O)[C@H]1O | > 100 | > 100 | > 100 | > 100 |  | >80
O=c1c(-c2ccc(O)cc2)coc2cc(O[C@@H]3O[C@H](CO)[C@@H](O)[C@H](O)[C@H]3O)cc(O)c12 [GENISTIN] | > 100 | > 100 | > 100 | > 100 | Active | 
O=c1c(-c2ccc(O)cc2)coc2cc(O)ccc12 [DAIDZEIN] | > 100 | > 100 | > 100 | > 100 | Active | 
C[C@@H]1O[C@@H](Oc2cc(O)c3c(=O)c(-c4ccc(O)cc4)coc3c2)[C@H](O)[C@H](O)[C@H]1O | > 100 | > 100 | > 100 | > 100 | Active | 
CO[C@@H]1[C@@H](O)[C@H](C)O[C@@H](Oc2ccc(-c3coc4cc(O[C@@H]5O[C@@H](C)[C@H](O)[C@@H](O)[C@H]5O)cc(O)c4c3=O)cc2)[C@@H]1O | > 100 | > 100 | > 100 | > 100 |  | 
O=c1c(-c2ccc(O)cc2)coc2cc(O[C@@H]3O[C@H](CO)[C@@H](O)[C@H](O)[C@H]3O)ccc12 [DAIDZIN] | > 100 | > 100 | > 100 | > 100 |  | >80

More lines, main results first:

MIC (Candida albicans) [µg/mL] | MIC (Cryptococcus neoformans) [µg/mL] | MIC (Escherichia coli) [µg/mL] | MIC (Staphylococcus aureus) [µg/mL] | Structure (SMILES) | Activity (LLC-PK1; Sus scrofa) | Activity (LLC-PK1) [%]
> 100 | > 100 | > 100 | > 100 | CO[C@@H]1[C@@H](O)[C@H](C)O[C@@H](Oc2ccc(-c3coc4cc(O[C@@H]5O[C@@H](C)[C@H](O)[C@@H](OC)[C@H]5O)ccc4c3=O)cc2)[C@@H]1O | Active | 
> 100 | > 100 | > 100 | > 100 | C[C@@H]1O[C@@H](Oc2ccc(-c3coc4cc(O[C@@H]5O[C@@H](C)[C@H](O)[C@@H](O)[C@H]5O)cc(O)c4c3=O)cc2)[C@H](O)[C@H](O)[C@H]1O | Active | 
> 100 | > 100 | > 100 | > 100 | C[C@@H]1O[C@@H](Oc2ccc(-c3coc4cc(O[C@@H]5O[C@@H](C)[C@H](O)[C@@H](O)[C@H]5O)ccc4c3=O)cc2)[C@H](O)[C@H](O)[C@H]1O | Active | 
> 100 | > 100 | > 100 | > 100 | COc1cc2c(=O)c(-c3ccc(O)cc3)coc2cc1O[C@@H]1O[C@@H](C)[C@H](O)[C@@H](O)[C@H]1O |  | 
> 100 | > 100 | > 100 | > 100 | CO[C@@H]1[C@@H](O)[C@H](C)O[C@@H](Oc2ccc(-c3coc4cc(O[C@@H]5O[C@@H](C)[C@H](O)[C@@H](OC)[C@H]5O)cc(O)c4c3=O)cc2)[C@@H]1O | Active | 
